Results from the M2OR odorant receptor database.
Positions count from the first letter of the chain named.

Tests used:
Settings in all cases: stereoisomer not certain
OR2A7 (Homo sapiens) = target: T1, OR2A7 (Homo sapiens) (UniProt Q96R45)
T1 sequence (whole entry): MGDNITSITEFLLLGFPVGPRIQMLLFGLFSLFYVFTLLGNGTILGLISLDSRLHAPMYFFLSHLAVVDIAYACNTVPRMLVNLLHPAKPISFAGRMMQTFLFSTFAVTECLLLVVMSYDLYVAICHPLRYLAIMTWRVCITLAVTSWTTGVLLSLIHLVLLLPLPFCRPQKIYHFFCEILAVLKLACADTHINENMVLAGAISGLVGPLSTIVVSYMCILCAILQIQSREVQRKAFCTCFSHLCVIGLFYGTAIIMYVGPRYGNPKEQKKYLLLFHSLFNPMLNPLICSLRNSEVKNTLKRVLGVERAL
Method in brief: (§1)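 Values were gathered from published papers (main text and supplementary material), with extra details requested from the original authors when needed, and checked for typos and inconsistencies. Each receptor–molecule pair is called responsive (active) if the original authors judged the measured signal statistically different from baseline, and non-responsive (inactive) otherwise. Assay methods varied by source, often transient mammalian cell-line luciferase assays. Recorded details include cell line, G-protein, co-transfected protein and tags.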

OR2A1 T73A R74C S168C = system: T2, OR2A1 T73A R74C S168C
T2 sequence (whole entry): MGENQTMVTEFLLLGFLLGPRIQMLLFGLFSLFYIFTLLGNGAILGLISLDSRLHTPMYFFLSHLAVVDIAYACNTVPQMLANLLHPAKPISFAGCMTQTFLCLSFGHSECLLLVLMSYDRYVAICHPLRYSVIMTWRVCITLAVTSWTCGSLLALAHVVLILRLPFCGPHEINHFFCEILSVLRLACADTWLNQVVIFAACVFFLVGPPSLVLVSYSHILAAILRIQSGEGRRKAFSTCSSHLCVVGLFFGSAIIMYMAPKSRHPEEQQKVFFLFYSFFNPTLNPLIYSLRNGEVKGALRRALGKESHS
Method in brief: as §1

OR2A12 (Homo sapiens) = target: T3, OR2A12 (Homo sapiens) (UniProt Q8NGT7)
T3 sequence (whole entry): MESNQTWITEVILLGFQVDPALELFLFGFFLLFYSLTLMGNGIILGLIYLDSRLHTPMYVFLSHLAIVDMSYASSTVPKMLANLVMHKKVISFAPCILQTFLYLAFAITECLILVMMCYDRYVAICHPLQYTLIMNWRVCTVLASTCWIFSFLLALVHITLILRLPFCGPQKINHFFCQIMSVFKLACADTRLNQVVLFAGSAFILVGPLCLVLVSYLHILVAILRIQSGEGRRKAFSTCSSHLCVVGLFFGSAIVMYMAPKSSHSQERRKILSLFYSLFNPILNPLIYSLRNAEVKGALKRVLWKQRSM
Method in brief: as §1

OR2A14 (Homo sapiens) = target: T4, OR2A14 (Homo sapiens) (UniProt Q96R47)
T4 sequence (whole entry): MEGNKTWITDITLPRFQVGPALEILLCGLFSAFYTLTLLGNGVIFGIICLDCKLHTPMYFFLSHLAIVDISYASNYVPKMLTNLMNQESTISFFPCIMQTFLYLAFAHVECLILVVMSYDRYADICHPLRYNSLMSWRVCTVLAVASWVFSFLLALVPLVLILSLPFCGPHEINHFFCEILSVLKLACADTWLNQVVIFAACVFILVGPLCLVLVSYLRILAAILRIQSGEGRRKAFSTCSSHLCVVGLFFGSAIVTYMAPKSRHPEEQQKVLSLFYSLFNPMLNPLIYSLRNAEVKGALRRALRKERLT
Method in brief: as §1

OR2A2 (Homo sapiens) = target: T5, OR2A2 (Homo sapiens) (UniProt Q6IF42)
T5 sequence (whole entry): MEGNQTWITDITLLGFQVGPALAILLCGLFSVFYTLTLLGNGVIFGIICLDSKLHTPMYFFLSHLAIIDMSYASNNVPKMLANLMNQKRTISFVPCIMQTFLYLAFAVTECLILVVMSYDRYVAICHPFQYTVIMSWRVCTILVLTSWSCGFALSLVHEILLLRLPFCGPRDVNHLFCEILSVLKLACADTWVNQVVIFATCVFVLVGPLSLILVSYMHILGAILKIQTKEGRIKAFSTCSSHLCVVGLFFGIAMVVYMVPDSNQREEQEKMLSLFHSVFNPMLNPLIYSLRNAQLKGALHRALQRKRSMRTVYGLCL
Method in brief: as §1

OR2A25 (Homo sapiens) = target: T6, OR2A25 (Homo sapiens) (UniProt A4D2G3)
T6 sequence (whole entry): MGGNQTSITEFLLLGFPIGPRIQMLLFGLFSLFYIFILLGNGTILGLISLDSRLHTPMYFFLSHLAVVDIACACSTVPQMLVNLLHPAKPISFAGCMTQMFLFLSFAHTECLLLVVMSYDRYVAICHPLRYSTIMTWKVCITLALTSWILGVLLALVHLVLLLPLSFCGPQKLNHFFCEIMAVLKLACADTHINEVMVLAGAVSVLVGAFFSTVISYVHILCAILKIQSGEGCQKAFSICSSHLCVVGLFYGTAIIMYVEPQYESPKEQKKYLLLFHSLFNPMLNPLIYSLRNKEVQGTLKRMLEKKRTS
Method in brief: as §1

OR2A2 = system: T7, OR2A2
T7 sequence (whole entry): T5 sequence (whole entry) with F280L
Method in brief: as §1

OR2A4 (Homo sapiens) = target: T8, OR2A4 (Homo sapiens) (UniProt O95047)
T8 sequence (whole entry): T1 sequence (whole entry) with T9R, C238R, F250V
Method in brief: as §1

OR2A5 (Homo sapiens) = target: T9, OR2A5 (Homo sapiens) (UniProt Q96R48)
T9 sequence (whole entry): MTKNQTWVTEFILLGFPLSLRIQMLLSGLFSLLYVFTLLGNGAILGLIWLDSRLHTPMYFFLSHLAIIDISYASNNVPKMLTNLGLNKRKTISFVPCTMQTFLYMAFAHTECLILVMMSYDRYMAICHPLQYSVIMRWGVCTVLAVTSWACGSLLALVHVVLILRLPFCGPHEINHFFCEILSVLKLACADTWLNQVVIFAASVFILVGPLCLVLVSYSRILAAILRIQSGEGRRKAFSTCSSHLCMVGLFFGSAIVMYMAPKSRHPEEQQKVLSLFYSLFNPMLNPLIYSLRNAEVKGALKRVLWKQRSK
Method in brief: as §1

OR2A5 I126V A202S A255T = system: T10, OR2A5 I126V A202S A255T
T10 sequence (whole entry): T9 sequence (whole entry) with I126V, A202S, A255T
Method in brief: as §1

OR2A7 = system: T11, OR2A7
T11 sequence (whole entry): T1 sequence (whole entry) with T9R
Method in brief: as §1

OR2AE1 (Homo sapiens) = target: T12, OR2AE1 (Homo sapiens) (UniProt Q8NHA4)
T12 sequence (whole entry): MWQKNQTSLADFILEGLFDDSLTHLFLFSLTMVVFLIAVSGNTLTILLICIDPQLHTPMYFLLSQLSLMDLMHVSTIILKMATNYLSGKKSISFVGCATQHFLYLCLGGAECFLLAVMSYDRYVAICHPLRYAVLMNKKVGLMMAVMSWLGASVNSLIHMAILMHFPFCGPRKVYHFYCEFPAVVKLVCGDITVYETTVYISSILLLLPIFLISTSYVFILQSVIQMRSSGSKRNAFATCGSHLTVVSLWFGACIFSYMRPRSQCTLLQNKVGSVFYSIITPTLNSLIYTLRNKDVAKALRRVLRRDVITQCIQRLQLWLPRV
Method in brief: as §1

OR2AG1 (Homo sapiens) = target: T13, OR2AG1 (Homo sapiens) (UniProt Q9H205)
T13 sequence (whole entry): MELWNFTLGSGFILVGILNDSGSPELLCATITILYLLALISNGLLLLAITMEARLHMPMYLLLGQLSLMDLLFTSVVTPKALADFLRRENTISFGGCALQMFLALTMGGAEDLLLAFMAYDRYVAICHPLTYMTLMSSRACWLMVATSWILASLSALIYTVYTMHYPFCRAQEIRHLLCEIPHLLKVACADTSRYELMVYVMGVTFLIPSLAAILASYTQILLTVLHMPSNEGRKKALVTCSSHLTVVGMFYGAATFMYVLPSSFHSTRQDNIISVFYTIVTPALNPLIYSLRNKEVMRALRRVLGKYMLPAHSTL
Method in brief: as §1

OR2AG2 (Homo sapiens) = target: T14, OR2AG2 (Homo sapiens) (UniProt A6NM03)
T14 sequence (whole entry): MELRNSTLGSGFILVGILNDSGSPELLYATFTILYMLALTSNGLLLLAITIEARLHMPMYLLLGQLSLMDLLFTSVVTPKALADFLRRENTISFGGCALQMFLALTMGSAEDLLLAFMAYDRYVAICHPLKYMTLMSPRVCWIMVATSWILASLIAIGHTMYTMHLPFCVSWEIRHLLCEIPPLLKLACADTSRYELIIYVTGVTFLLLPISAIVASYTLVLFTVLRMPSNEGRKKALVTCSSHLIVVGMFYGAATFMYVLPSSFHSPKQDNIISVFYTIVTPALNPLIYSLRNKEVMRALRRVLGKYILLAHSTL
Method in brief: as §1

OR2AJ1 (Homo sapiens) = target: T15, OR2AJ1 (Homo sapiens) (UniProt Q8NGZ0)
T15 sequence (whole entry): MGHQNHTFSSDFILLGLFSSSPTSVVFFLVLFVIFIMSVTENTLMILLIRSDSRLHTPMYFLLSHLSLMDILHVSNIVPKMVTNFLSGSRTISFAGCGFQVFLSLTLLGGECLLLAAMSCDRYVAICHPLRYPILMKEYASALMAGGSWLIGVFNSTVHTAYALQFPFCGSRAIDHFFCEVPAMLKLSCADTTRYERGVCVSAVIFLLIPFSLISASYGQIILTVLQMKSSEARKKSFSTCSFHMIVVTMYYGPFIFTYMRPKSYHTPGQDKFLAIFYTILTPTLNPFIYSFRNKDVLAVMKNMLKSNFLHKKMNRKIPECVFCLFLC
Method in brief: as §1

OR2AK2 (Homo sapiens) = target: T16, OR2AK2 (Homo sapiens) (UniProt Q8NG84)
T16 sequence (whole entry): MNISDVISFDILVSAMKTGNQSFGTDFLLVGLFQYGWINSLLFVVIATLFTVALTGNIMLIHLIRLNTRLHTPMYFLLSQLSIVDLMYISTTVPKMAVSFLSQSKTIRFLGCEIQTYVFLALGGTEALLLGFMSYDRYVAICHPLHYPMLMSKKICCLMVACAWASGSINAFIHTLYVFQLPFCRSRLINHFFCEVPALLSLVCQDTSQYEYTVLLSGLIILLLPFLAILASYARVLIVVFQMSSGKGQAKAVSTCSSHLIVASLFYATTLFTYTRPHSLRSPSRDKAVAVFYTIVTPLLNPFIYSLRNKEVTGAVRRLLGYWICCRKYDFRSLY
Method in brief: as §1

OR2AP1 (Homo sapiens) = target: T17, OR2AP1 (Homo sapiens) (UniProt Q8NGE2)
T17 sequence (whole entry): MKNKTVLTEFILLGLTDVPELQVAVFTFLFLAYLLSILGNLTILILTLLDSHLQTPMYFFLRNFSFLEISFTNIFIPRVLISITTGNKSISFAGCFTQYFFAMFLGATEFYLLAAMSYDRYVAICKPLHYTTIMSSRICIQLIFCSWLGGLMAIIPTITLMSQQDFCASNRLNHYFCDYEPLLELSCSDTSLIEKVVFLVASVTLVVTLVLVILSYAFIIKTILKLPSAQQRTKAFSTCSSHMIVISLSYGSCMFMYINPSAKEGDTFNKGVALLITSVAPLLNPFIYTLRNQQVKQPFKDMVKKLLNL
Method in brief: as §1

OR2AT4 (Homo sapiens) = target: T18, OR2AT4 (Homo sapiens) (UniProt A6NND4)
T18 sequence (whole entry): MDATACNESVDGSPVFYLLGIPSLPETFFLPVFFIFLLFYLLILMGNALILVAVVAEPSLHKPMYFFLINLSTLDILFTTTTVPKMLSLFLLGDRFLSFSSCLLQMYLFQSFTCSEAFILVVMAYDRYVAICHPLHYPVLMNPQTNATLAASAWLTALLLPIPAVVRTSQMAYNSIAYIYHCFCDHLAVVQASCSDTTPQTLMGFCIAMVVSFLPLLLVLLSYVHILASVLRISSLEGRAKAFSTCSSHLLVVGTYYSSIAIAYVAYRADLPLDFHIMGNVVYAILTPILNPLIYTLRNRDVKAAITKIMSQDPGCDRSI
Method in brief: as §1

OR2B11 (Homo sapiens) = target: T19, OR2B11 (Homo sapiens) (UniProt Q5JQS5)
T19 sequence (whole entry): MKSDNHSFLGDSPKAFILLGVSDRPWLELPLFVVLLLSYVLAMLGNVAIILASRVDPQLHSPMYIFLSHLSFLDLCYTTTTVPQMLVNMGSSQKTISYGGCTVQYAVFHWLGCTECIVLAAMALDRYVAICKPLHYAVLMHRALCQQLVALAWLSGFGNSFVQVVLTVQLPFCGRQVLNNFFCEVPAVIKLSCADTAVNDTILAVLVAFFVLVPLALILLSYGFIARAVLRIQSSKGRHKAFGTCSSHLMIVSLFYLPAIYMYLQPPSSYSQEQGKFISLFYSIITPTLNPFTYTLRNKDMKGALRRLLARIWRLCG
Method in brief: as §1

OR2B2 (Homo sapiens) = target: T20, OR2B2 (Homo sapiens) (UniProt Q9GZK3)
T20 sequence (whole entry): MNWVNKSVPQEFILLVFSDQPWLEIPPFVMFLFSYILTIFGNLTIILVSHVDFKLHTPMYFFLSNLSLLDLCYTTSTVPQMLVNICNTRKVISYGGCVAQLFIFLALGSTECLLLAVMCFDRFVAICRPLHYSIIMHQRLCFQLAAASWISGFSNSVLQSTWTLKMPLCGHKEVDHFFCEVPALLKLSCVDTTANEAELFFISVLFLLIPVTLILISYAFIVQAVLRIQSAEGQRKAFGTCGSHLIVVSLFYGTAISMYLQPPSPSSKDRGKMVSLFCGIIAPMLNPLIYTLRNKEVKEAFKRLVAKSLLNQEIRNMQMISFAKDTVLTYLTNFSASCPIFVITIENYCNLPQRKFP
Method in brief: as §1

Measured: odorant receptor agonist call

CC(C)(C)c1ccccc1
active: OR2A7 (Homo sapiens)

CCCCCCCCCCCCCCC(=O)O
inactive: OR2A7 (Homo sapiens)

CCCCCCC=CCCC=O
inactive: all assays above

CC(=O)c1c(C)c([N+](=O)[O-])c(C(C)(C)C)c([N+](=O)[O-])c1C
not listed: OR2A1 T73A R74C S168C | OR2A2 | OR2A5 I126V A202S A255T | OR2A7
inactive: all other assays above
